The test system of data set [1] is Brain. The experiment in a line: Drug uptake in CD1 mouse brain at 0.1 mCi, iv after 30 mins by gamma scintillation counting. It is filed as ADME, organism-based. Conditions: in vivo, 0.5 h. Put shortly: (§1)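 Baseline regional brain study in male CD1 mice (23-28 g) injected via tail vein with 0.1 mCi tracer in 0.2 mL saline (~4000 mCi/μmol). Killed at 10, 30, 60 or 90 min; brain regions dissected on ice, weighed and gamma-counted with injectate standards. Reported as %ID/g tissue, mean ± SD, n=3.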

Data set [2] concerns Blood. Kind of data set: Drug uptake in CD1 mouse blood at 0.1 mCi, iv after 90 mins by gamma scintillation counting. It is filed as ADME, organism-based. Conditions: in vivo, 1.5 h. The method in brief: (§2)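 Baseline whole-body distribution in male CD1 mice (23-28 g). Tracer 0.1 mCi in 0.2 mL saline (~4000 mCi/μmol) into lateral tail vein. Cervical dislocation at 10, 30 or 90 min; organs dissected on ice, weighed, gamma-counted alongside injectate aliquots as standards. Reported as %ID/g tissue, mean ± SD, n=5.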

Data set [3] relates to Lung. Kind of data set: Drug uptake in CD1 mouse lung at 0.1 mCi, iv after 30 mins by gamma scintillation counting. It is filed as ADME, organism-based. Conditions: in vivo, 0.5 h. Put shortly: as §2
Data set [4] deals with Liver. Kind of data set: Drug uptake in CD1 mouse liver at 0.1 mCi, iv after 90 mins in presence of (S)-6-(4-Fluorophenoxy)-3-(piperidin-3-ylmethyl)-2-o-tolylquinazolin-4(3H)-one. Conditions: in vivo, 1.5 h. It is filed as ADME, organism-based. Put shortly:
(§3)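 Blockade arm: male CD1 mice (23-28 g) given 1 mg/kg blocker s.c. in saline/alcohol 9:1, or vehicle alone, 15 min before tail-vein tracer (0.1 mCi in 0.2 mL saline, ~4000 mCi/μmol). Killed by cervical dislocation at 90 min; organs dissected on ice, weighed, gamma-counted against injectate standards; %ID/g tissue, mean ± SD, n=5.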

Data set [5] deals with Cerebellum. Kind of data set: Drug uptake in CD1 mouse cerebellum at 0.1 mCi, iv after 90 mins by gamma scintillation counting. It is filed as ADME, organism-based. Conditions: in vivo, 1.5 h. Put shortly: as §1
In data set [6] the test system is Muscle tissue. Kind of data set: Drug uptake in CD1 mouse muscle at 0.1 mCi, iv after 30 mins by gamma scintillation counting. It is filed as ADME, organism-based. Conditions: in vivo, 0.5 h. The method in brief:
as §2

Data set [7] deals with Lung. Kind of data set: Drug uptake in CD1 mouse lung at 0.1 mCi, iv after 90 mins by gamma scintillation counting. It is filed as ADME, organism-based. The note with it: in vivo, 1.5 h. Put shortly: as §2
Data set [8] deals with Muscle tissue. The experiment in a line: Drug uptake in CD1 mouse muscle at 0.1 mCi, iv after 90 mins in presence of (S)-6-(4-Fluorophenoxy)-3-(piperidin-3-ylmethyl)-2-o-tolylquinazolin-4(3H)-one. It is filed as ADME, organism-based. The note with it: in vivo, 1.5 h. Put shortly:
as §3

Data set [9] in a line: Drug uptake in CD1 mouse testis at 0.1 mCi, iv after 90 mins by gamma scintillation counting. Conditions: in vivo, 1.5 h. It is filed as ADME, organism-based. The method in brief: as §2
Data set [10] relates to Hippocampus. The experiment in a line: Drug uptake in CD1 mouse hippocampus at 0.1 mCi, iv after 10 mins by gamma scintillation counting. It is filed as ADME, organism-based. The note with it: in vivo. The method in brief: as §1
Data set [11] relates to Muscle tissue. The experiment in a line: Drug uptake in CD1 mouse muscle at 0.1 mCi, iv after 10 mins by gamma scintillation counting. It is filed as ADME, organism-based. Conditions: in vivo. Put shortly:
as §2

For data set [12], the system named is Cortex. The experiment in a line: Drug uptake in CD1 mouse cortex at 0.1 mCi, iv after 60 mins by gamma scintillation counting. The note with it: in vivo, 1 h. It is filed as ADME, organism-based. Put shortly: as §1
Data set [13] relates to Hypothalamus. Kind of data set: Drug uptake in CD1 mouse hypothalamus at 0.1 mCi, iv after 10 mins by gamma scintillation counting. It is filed as ADME, organism-based. The note with it: in vivo. Put shortly: as §1
The test system of data set [14] is Lung. The experiment in a line: Drug uptake in CD1 mouse lung at 0.1 mCi, iv after 10 mins by gamma scintillation counting. It is filed as ADME, organism-based. Conditions: in vivo. The method in brief: as §2
Data set [15] is described as follows: Drug uptake in CD1 mouse testis at 0.1 mCi, iv after 90 mins in presence of (S)-6-(4-Fluorophenoxy)-3-(piperidin-3-ylmethyl)-2-o-tolylquinazolin-4(3H)-one. It is filed as ADME, organism-based. Conditions: in vivo, 1.5 h. Put shortly: as §3
Data set [16] has as its system Liver. Kind of data set: Drug uptake in CD1 mouse liver at 0.1 mCi, iv after 30 mins by gamma scintillation counting. It is filed as ADME, organism-based. Conditions: in vivo, 0.5 h. The method in brief:
as §2

Data set [17] has as its system Liver. Kind of data set: Drug uptake in CD1 mouse liver at 0.1 mCi, iv after 10 mins by gamma scintillation counting. It is filed as ADME, organism-based. The note with it: in vivo. The method in brief: as §2
Data set [18] is described as follows: Drug uptake in CD1 mouse adrenal at 0.1 mCi, iv after 90 mins by gamma scintillation counting. The note with it: in vivo, 1.5 h. It is filed as ADME, organism-based, Adrenal gland. Put shortly: as §2
Data set [19] is described as follows: Drug uptake in CD1 mouse testis at 0.1 mCi, iv after 10 mins by gamma scintillation counting. It is filed as ADME, organism-based. The note with it: in vivo. The method in brief:
as §2

A short description of data set [20]: Lipophilicity, log D of the compound. It is filed as physicochemical. The note with it: octanol/water. The method in brief: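 Computed in silico rather than measured experimentally, for pH 7.4 (log D7.4), using a log P/log D prediction program.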
The subject of data set [21] is Heart. Kind of data set: Drug uptake in CD1 mouse heart at 0.1 mCi, iv after 90 mins by gamma scintillation counting. It is filed as ADME, organism-based. The note with it: in vivo, 1.5 h. The method in brief: as §2
Data set [22] has as its system Cerebellum. The experiment in a line: Drug uptake in CD1 mouse cerebellum at 0.1 mCi, iv after 60 mins by gamma scintillation counting. It is filed as ADME, organism-based. Conditions: in vivo, 1 h. Put shortly:
as §1

The subject of data set [23] is Heart. The experiment in a line: Drug uptake in CD1 mouse heart at 0.1 mCi, iv after 10 mins by gamma scintillation counting. It is filed as ADME, organism-based. The note with it: in vivo. The method in brief:
as §2

Data set [24] deals with Muscle tissue. Kind of data set: Drug uptake in CD1 mouse muscle at 0.1 mCi, iv after 90 mins by gamma scintillation counting. It is filed as ADME, organism-based. Conditions: in vivo, 1.5 h. Put shortly: as §2

Take `Cc1ccccc1-c1nc2ccc(Oc3ccc(F)cc3)cc2c(=O)n1C[C@H]1CCCN([11CH3])C1`: the Drug uptake is 0.57 % ID/g in data set [1]; 2.01 % ID/g in data set [2]; 24.02 % ID/g in data set [3]; 14.77 % ID/g in data set [4]; 0.59 % ID/g in [5]; 3.02 % ID/g in data set [6]. For the same molecule, the Drug uptake was 14.74 % ID/g in [7]; 2.22 % ID/g in data set [8]; 1.96 % ID/g in data set [9]; 0.6 % ID/g in [10]; 3.79 % ID/g in [11]; 0.65 % ID/g in data set [12]. Further, the Drug uptake was determined as 0.56 % ID/g in data set [13]; 26.44 % ID/g in data set [14]; 2.25 % ID/g in data set [15]; 14.6 % ID/g in [16]; 18.63 % ID/g in [17]; 7.87 % ID/g in data set [18]. The Drug uptake was found to be 1.07 % ID/g in [19]; 2.94 % ID/g in data set [21]; 0.59 % ID/g in [22]; 5.11 % ID/g in data set [23]; 2.09 % ID/g in [24]. In data set [20], the logD was 4.1.

Broadly, the logD is the decadic logarithm of the distribution of all forms, ionised or not, between an organic phase and buffer at a given pH. The low end stands for a more hydrophilic compound, the high end for a more lipophilic compound.

Values taken from ChEMBL document CHEMBL1765047, “Synthesis and in vivo evaluation of (S)-6-(4-fluorophenoxy)-3-((1-[11C]methylpiperidin-3-yl)methyl)-2-o-tolylquinazolin-4(3H)-one, a potential PET tracer for growth hormone secretagogue receptor (GHSR)” (Bioorg Med Chem, 2011).
